ChEMBL document CHEMBL1938395, “New benzimidazole derivatives as antiplasmodial agents and plasmepsin inhibitors: synthesis and analysis of structure-activity relationships” (Bioorg Med Chem Lett, 2012)

Experiments:
Plasmodium falciparum [1] = assay: Antiplasmodial activity against late ring stage Plasmodium falciparum HB3 assessed as [3H]hypoxanthine incorporation after 24 hrs by scintillation counting; format: functional, organism-based
Method in brief: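 Late ring stage cultures at 0.5% parasitemia were exposed to a range of compound concentrations in hypoxanthine-free rich medium for 42 h. 0.5 µCi [3H]hypoxanthine was then added and incubation continued for 24 h. Cells were harvested on glass fiber paper and counted by scintillation. Percent inhibition of uptake versus concentration was fitted with a modified dose–response logistic equation for IC50.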

Plasmepsin II = Plasmepsin II (Plasmodium falciparum, UniProt P46925); assay: Inhibition of Plasmodium falciparum plasmepsin-2 using DABCYL-Glu-Arg-Nle-Phe-Leu-Ser-Phe-Pro-EDANS as substrate by FRET analysis
Sequence of Plasmepsin II (P46925 whole entry): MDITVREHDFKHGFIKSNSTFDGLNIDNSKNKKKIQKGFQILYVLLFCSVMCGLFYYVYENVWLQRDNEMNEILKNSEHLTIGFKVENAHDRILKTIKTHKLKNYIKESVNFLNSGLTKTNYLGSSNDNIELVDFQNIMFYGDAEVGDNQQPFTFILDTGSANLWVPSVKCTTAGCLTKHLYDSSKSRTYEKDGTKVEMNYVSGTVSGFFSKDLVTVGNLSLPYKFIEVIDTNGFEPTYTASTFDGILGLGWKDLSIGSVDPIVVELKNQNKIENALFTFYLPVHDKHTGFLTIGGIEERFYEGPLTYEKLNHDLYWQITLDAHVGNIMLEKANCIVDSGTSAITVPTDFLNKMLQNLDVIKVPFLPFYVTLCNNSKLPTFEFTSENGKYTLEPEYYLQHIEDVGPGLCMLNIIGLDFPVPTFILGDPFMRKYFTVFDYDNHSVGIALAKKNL
Method in brief: (§1)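 Enzyme (plasmepsin II or cathepsin D) at 1.2 nM with 1.0 µM FRET substrate in 0.1 M sodium acetate pH 5.0, 10% glycerol, 0.01% Tween 20. Compounds were dissolved in DMSO and added before substrate, at 5.0% final DMSO. Fluorescence was read at excitation 336 nm and emission 490 nm. Triplicates.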

Cathepsin D = Cathepsin D (Homo sapiens, UniProt P07339); assay: Inhibition of human cathepsin D using DABCYL-Glu-Arg-Nle-Phe-Leu-Ser-Phe-Pro-EDANS as substrate by FRET analysis; method in brief: as §1
Sequence of Cathepsin D (P07339 65-162 limits assumed): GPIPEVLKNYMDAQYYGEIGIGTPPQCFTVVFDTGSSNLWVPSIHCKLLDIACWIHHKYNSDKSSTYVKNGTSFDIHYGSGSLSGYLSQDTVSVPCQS
Sequence of Cathepsin D (P07339 169-412 limits assumed): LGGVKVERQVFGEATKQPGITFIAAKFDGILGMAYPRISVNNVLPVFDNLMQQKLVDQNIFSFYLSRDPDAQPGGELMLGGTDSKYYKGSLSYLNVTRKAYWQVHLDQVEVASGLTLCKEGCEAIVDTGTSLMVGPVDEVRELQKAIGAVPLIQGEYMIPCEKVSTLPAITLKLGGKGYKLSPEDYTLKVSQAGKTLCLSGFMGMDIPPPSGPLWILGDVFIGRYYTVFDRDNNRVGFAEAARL

Plasmodium falciparum [2] = assay: Antiplasmodial activity against late ring stage Plasmodium falciparum HB3 after 1 hr by acridine orange staining-based flow cytometric analysis; format: functional, organism-based; settings: HB3, 1 h

SMILES	IC50 (Plasmodium falciparum [1]) [µM]	IC50 (Plasmepsin II) [µM]	IC50 (Cathepsin D) [µM]	IC50 (Plasmodium falciparum [2]) [µM]
O=C(Cn1c(-c2ccccn2)nc2ccccc21)c1ccc([N+](=O)[O-])cc1	2.1	30.5	17.8	–
COc1ccc(OC)c(C(=O)Cn2c(-c3ccccn3)nc3ccccc32)c1	≤ 3	34	21.2	–
O=C(Cn1c(-c2ccccn2)nc2ccccc21)c1cccc([N+](=O)[O-])c1	≥ 3	20.4	21.2	–
O=C(Cn1c(-c2ccccn2)nc2ccccc21)c1ccc(O)c(O)c1	≥ 3	19.6	28.5	–
O=C(Cn1c(-c2ccccn2)nc2ccccc21)c1ccc(F)cc1F	≥ 3	48	44.5	–
COc1ccc(C(=O)Cn2c(-c3ccccn3)nc3ccccc32)cc1	≤ 3	37.7	14.2	–
O=C(Cn1c(-c2ccccn2)nc2ccccc21)c1ccccc1[N+](=O)[O-]	≥ 3	30.6	39.2	–

Continued, values first:

IC50 (Plasmodium falciparum [1]) [µM]	IC50 (Plasmepsin II) [µM]	IC50 (Cathepsin D) [µM]	IC50 (Plasmodium falciparum [2]) [µM]	SMILES
3	10	31.9	–	O=C(Cn1c(-c2ccccn2)nc2ccccc21)c1ccc(F)cc1
0.16	14.7	2	0.166	O=C(Cn1c(-c2ccccn2)nc2ccccc21)c1ccc(-c2ccccc2)cc1
≥ 3	10	39.2	–	O=C(Cn1c(-c2ccccn2)nc2ccccc21)c1ccccc1
0.7	21.2	31.9	–	O=C(Cn1c(-c2ccccn2)nc2ccccc21)c1ccc(Cl)cc1
